Compound activity as filed in PubChem.
PP5 inh: PP5 (human) phosphatase inhibition. inhibition, % at 6.7 µM. 320,000 compounds, 0.18% hits. P53041. purified PP5c, OMFP substrate fluorescence;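 active = inhibition above the campaign's mean inhibition across all tested compounds plus 3 SD, cut at about 9.5% in these data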;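 also: 0% = DMSO only and 100% = 100 µM cantharidin control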
PP1 inh: PP1-alpha (human) inhibition in PP5 counter-screen | inhibition, % at 6.7 µM | 320,000 compounds, 0.9% hits | purified PP1alpha, OMFP fluorescence;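 active = inhibition above the mean inhibition of all tested compounds plus 3 SD, computed separately for each screening campaign, cut at about 15% in these data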
Target sequence (P62136 whole entry, looked up): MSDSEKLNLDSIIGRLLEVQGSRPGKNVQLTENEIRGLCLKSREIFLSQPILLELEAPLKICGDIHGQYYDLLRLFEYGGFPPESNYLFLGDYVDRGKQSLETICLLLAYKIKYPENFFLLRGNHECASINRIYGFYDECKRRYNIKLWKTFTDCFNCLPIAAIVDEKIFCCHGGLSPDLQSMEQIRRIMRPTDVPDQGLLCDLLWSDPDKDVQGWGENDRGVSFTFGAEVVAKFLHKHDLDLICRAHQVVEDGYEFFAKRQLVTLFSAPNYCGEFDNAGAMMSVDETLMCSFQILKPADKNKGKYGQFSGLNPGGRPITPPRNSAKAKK
NR2E3 ag-1: human photoreceptor-specific nuclear receptor agonism; Q9Y5X4; CHO-S Gal4-NCOR/VP16-NR2E3 two-hybrid, luciferase; inhibition of corepressor binding, % at 3.98 µM; 360,000 compounds, 0.35% hits; AID 602229;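 active = inhibition above the mean of all tested compounds plus 3 SD, cut at about 70% in these data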;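 also: 0% = DMSO with NR2E3 transfected cells and 100% = cells lacking NR2E3 construct; higher means lower luciferase signal from less NR2E3 corepressor binding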
NR2E3 ag-2: NR2E3 (human) agonism. Q9Y5X4. GST-NR2E3/biotin-RetCOR TR-FRET, 1536-well. inhibition of corepressor binding, % at 4.78 µM. 320,000 compounds, 0.12% hits. AID 2300;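 active = percent inhibition above the cutoff of mean plus 3 SD of all tested compounds, set per screening campaign, cut at about 20% in these data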;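 also: 0% = DMSO wells and 100% = biotin wells as full block of FRET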
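Assay system: NR2E3–RetCOR corepressor complex. Quantity: 1.35 nM GST-NR2E3. Buffer or medium: pH 7.5 Tris-based buffer. Reagent: biotinylated RetCOR corepressor at 7 nM final. Schedule: 5 h at 4 °C. Detection: TR-FRET, emission read at 617 and 671 nm. Replicates: one well per compound, singlicate testing.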
NR2E3 ag confirm-1: NR2E3 (human) agonism, confirmation | activation (reported as inhibition), % at 3.98 µM | shares compounds with NR2E3 ag-2 | 360 compounds, 39% hits | cell-free NR2E3 corepressor release, TR-FRET, 5 h; in the data active = activation above about 20%
PPARg-NCOR2 ctr: counter-screen for NR2E3 agonists: human PPARgamma-NCOR2 interaction agonists | shares compounds with NR2E3 ag-2 | TR-FRET PPARg-NCOR2 coregulator interaction, biochemical | inhibition, % at 3.98 µM | 360 compounds, 45% hits | AID 504787; in the data active = inhibition above about 20%;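 also: 0% = DMSO vehicle and 100% = wells without protein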
NR2E3 ag confirm-2: NR2E3 agonism confirmed in two-hybrid assay | AID 624378 | 2,300 compounds, 51% hits | inhibition, % at 3.98 µM | CHO-S mammalian two-hybrid NR2E3-NCOR, luciferase luminescence | shares compounds with NR2E3 ag-1;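 active = average inhibition above a cutoff equal to the mean inhibition of all tested compounds plus one SD, cut at about 70% in these data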;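 also: 0% = DMSO in NR2E3 cells and 100% = DMSO in cells lacking NR2E3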
VP16 counter: GAL4-VP16 reporter inhibition in NR2E3 agonist counterscreen; shares compounds with NR2E3 ag-1; CHO-S GAL4-VP16 luciferase reporter, luminescence; inhibition, % at 3.98 µM; 2,300 compounds, 29% hits;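 active = mean inhibition above a cutoff equal to the average over all tested compounds plus one standard deviation, cut at about 70% in these data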;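 also: luciferase from a UAS reporter driven by GAL4-VP16 transactivation; 0% = DMSO with VP16-transfected cells and 100% = DMSO with cells lacking VP16; higher means less reporter light so more repression of VP16 activity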
Active calls of the source: *. Hits are enriched below; roughly 1.3% of the tested compounds scored in any of these assays.

Screening Cn1c(=O)c2cc(NC(=S)NCc3ccccc3F)ccc2n1C returned NR2E3 ag-1 -64.
Screening Cc1cc(C)nc(SCc2nnc(SCC(N)=O)o2)n1 returned PP5 inh 0, PP1 inh -1, NR2E3 ag-1 1 and NR2E3 ag-2 -1.
Screening COc1cccc2c1NC(C(=O)O)C1CC=CC21 (centres undefined) returned PP5 inh 4, PP1 inh 37*, NR2E3 ag-1 0, NR2E3 ag-2 22*, NR2E3 ag confirm-1 5 and PPARg-NCOR2 ctr 14.
`COC(=O)c1ccc(C2C(C(=O)c3cc4ccccc4o3)=C(O)C(=O)N2c2cc(C)on2)cc1` (centres undefined) gave PP5 inh -4, PP1 inh 27*, NR2E3 ag-1 -9, NR2E3 ag-2 23*, NR2E3 ag confirm-1 32* and PPARg-NCOR2 ctr 27*.
Cc1nnc(N2C(=O)C(O)=C(C(=O)c3ccco3)C2c2ccc(F)cc2)s1 (centres undefined) was read as PP5 inh 2, PP1 inh 1, NR2E3 ag-1 8 and NR2E3 ag-2 6.
Screening Cc1c2cc(O)c(=O)cc-2oc2cc(O)c(O)cc12 returned PP5 inh -13, PP1 inh 33*, NR2E3 ag-1 -15, NR2E3 ag-2 40*, NR2E3 ag confirm-1 20* and PPARg-NCOR2 ctr -14.
CC1(C)CC(=O)C2=C(C1)OC(N)=C([N+](=O)[O-])C2c1ccc(F)cc1 (centres undefined) was read as PP5 inh 0, PP1 inh -2, NR2E3 ag-1 -9 and NR2E3 ag-2 -1.
`O=[N+]([O-])c1cc(S(=O)(=O)Nc2cccc(C(F)(F)F)c2)ccc1-n1nnc2ccccc21` gave PP5 inh 0, PP1 inh 2, NR2E3 ag-1 96*, NR2E3 ag-2 8, NR2E3 ag confirm-2 98* and VP16 counter 87*.
`CCOC(=O)C(=CNc1ccc2c(c1)c1ccccc1n2CC)C(=O)OCC` gave PP5 inh 2, PP1 inh -4, NR2E3 ag-1 -26 and NR2E3 ag-2 1.
`CC(Sc1ccc2ccccc2n1)C(=O)O` (centres undefined) gave NR2E3 ag-1 -14.
For Cc1nc(C)c(C(=O)NCc2ccc(Cl)cc2)o1 the results were PP5 inh 3, PP1 inh 1, NR2E3 ag-1 4 and NR2E3 ag-2 6.
For Cc1ccc(S(=O)(=O)NCc2ccc(C(=O)N3CCN(c4ccc([N+](=O)[O-])cc4)CC3)cc2)cc1 the results were PP5 inh 4, PP1 inh 8, NR2E3 ag-1 58, NR2E3 ag-2 -2, NR2E3 ag confirm-2 83* and VP16 counter 62.
Screening O=C1C(=O)N(Cc2cccnc2)C(c2cccc(F)c2)/C1=C(/O)c1ccc2c(c1)OCO2 (centres undefined) returned PP5 inh 4, PP1 inh -3, NR2E3 ag-1 -7, NR2E3 ag-2 24*, NR2E3 ag confirm-1 26* and PPARg-NCOR2 ctr 28*.
O=C(NCc1cccnc1)C1Cc2c(-c3ccc(Cl)cc3)ccnc2O1 (centres undefined) was read as NR2E3 ag-1 -20.
`CN(C)CC/C=C1\c2ccccc2Sc2ccc(Cl)cc21` gave PP5 inh 2, PP1 inh 2, NR2E3 ag-1 13 and NR2E3 ag-2 2.
Screening O=S(=O)(Nc1nc2cc3c(cc2nc1Cl)OCCO3)c1ccccc1 returned PP5 inh -1, PP1 inh -1, NR2E3 ag-1 -17, NR2E3 ag-2 30*, NR2E3 ag confirm-1 11 and PPARg-NCOR2 ctr 14.
For C=CCn1c(NS(=O)(=O)c2ccccc2)c(S(=O)(=O)c2ccc(C)cc2)c2nc3ccccc3nc21 the results were PP5 inh 13*, PP1 inh 30*, NR2E3 ag-1 12, NR2E3 ag-2 44*, NR2E3 ag confirm-1 10 and PPARg-NCOR2 ctr 88*.
For COc1ccc(NS(=O)(=O)c2ccc(NC(=O)C3CC3)cc2)cc1 the results were PP5 inh 3, PP1 inh 2, NR2E3 ag-1 52, NR2E3 ag-2 4, NR2E3 ag confirm-2 27 and VP16 counter 42.
Cc1ccc(C(=O)C2=C(O)C(=O)N(CCCn3ccnc3)C2c2ccc(OC(C)C)cc2)o1 (centres undefined) was read as PP5 inh -9, PP1 inh 15*, NR2E3 ag-1 -8, NR2E3 ag-2 28*, NR2E3 ag confirm-1 5 and PPARg-NCOR2 ctr 3.
Screening CSc1ccc(/C=C(/NC(=O)c2ccco2)C(=O)N2CCCCC2)cc1 returned PP5 inh 0, PP1 inh -2, NR2E3 ag-1 -8 and NR2E3 ag-2 2.
`N#CC(C#N)=C1NC(N)=C(C#N)C(c2ccccc2)=C1C#N` gave PP5 inh 2, PP1 inh 5, NR2E3 ag-1 -42, NR2E3 ag-2 48*, NR2E3 ag confirm-1 45* and PPARg-NCOR2 ctr 40*.
For CC(=O)C1CCC2C3CCC4=CC(=O)C=CC4(C)C3C(=O)CC12C (centres undefined) the results were NR2E3 ag-1 11.
Screening Cc1ccc(NS(=O)(=O)c2ccc(C(=O)N3CCN(c4ccccn4)CC3)cc2)cc1 returned PP5 inh 3, PP1 inh 3, NR2E3 ag-1 68, NR2E3 ag-2 2, NR2E3 ag confirm-2 68 and VP16 counter 54.
CCN(CC(=O)NC(C)(C)C)Cc1nc2c(Br)cc(Br)cc2c(=O)[nH]1 was read as PP5 inh 1, PP1 inh 1, NR2E3 ag-1 -6, NR2E3 ag-2 22*, NR2E3 ag confirm-1 33* and PPARg-NCOR2 ctr 29*.
`Cn1c2ccccc2c(=O)c2c(=O)n(Cc3ccco3)c(-c3ccc(F)cc3)nc21` gave PP5 inh -1, PP1 inh -2, NR2E3 ag-1 -12, NR2E3 ag-2 34*, NR2E3 ag confirm-1 8 and PPARg-NCOR2 ctr 8.
Screening CNC(=S)NN=C(C)CCCC(C)=NNC(=S)NC returned NR2E3 ag-1 48, NR2E3 ag confirm-2 -2 and VP16 counter -8.
